Test results published in ChEMBL document CHEMBL1134835, “Analogues of prazosin that bear a benextramine-related polyamine backbone exhibit different antagonism toward alpha1-adrenoreceptor subtypes” (J Med Chem, 2001).

Assays:
[1] = target: T1, Alpha-1A adrenergic receptor (Rattus norvegicus) (UniProt P43140)
T1 sequence (whole entry): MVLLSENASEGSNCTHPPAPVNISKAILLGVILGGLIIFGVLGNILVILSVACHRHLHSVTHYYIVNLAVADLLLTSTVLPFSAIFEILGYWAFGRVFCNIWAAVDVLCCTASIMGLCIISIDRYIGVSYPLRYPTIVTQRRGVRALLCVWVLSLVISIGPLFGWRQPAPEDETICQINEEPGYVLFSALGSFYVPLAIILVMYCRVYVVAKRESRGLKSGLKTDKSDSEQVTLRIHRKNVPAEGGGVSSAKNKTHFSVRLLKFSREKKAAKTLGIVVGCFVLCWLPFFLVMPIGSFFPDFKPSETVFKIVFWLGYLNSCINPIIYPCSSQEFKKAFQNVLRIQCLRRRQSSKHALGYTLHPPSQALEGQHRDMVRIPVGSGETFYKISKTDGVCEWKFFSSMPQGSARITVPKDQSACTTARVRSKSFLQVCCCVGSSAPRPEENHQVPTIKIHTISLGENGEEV

[2] = target: T2, Alpha-1B adrenergic receptor (Rattus norvegicus) (UniProt P15823); conditions: Spleen
T2 sequence (whole entry): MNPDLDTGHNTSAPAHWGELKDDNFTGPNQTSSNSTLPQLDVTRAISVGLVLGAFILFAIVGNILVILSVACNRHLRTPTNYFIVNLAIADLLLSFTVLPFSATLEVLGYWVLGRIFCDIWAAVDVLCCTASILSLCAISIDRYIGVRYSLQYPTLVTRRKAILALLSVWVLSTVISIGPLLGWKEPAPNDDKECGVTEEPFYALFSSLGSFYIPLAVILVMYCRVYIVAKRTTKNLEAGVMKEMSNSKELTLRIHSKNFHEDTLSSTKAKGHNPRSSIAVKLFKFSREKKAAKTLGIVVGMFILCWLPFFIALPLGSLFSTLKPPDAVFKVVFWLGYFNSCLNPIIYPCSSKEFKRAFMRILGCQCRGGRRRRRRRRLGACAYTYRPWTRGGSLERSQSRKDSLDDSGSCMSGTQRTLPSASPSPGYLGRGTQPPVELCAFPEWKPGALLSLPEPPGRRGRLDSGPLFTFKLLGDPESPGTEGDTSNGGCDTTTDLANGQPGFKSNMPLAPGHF

[3] = target: T3, Alpha-1D adrenergic receptor (Rattus norvegicus) (UniProt P23944); conditions: Thoracic aorta
T3 sequence (whole entry): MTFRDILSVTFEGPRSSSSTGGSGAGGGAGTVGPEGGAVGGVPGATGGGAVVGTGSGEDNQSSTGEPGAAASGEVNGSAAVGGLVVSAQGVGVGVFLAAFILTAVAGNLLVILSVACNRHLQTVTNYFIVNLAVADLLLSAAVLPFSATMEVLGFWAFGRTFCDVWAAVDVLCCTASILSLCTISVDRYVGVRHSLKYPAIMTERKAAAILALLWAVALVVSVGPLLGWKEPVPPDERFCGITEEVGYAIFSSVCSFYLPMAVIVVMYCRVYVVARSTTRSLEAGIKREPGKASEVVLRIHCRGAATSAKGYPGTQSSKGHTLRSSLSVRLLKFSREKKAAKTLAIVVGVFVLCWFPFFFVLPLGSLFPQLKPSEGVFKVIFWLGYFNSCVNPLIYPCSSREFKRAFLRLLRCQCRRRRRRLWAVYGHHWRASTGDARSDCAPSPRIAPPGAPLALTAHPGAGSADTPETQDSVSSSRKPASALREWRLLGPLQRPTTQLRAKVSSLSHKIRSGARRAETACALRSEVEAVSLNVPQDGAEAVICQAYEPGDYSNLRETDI

[4] = target: T4, Alpha-1A adrenergic receptor (Rattus norvegicus, UniProt P43140); assay: Antagonist affinity [non competitive (irreversible)] at alpha-1A-adrenoceptors on isolated prostatic Vas deferens from rat; assay type: functional
T4 sequence (P43140 whole entry): T1 sequence (whole entry)
Summary of the method: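 Rat vas deferens prostatic portion, equilibrated 60 min with washes every 15 min, primed twice with 10 µM noradrenaline, then a basal noradrenaline concentration-response curve (solutions with 0.05% Na₂S₂O₅). Antagonist 30 min, then 30 min washing, then a new curve. Maximal-response decrease expressed as % of control; IC50 read graphically from % inhibition vs log molar concentration, given as pIC50 ± SE.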

[5] = target: T5, Alpha-1B adrenergic receptor (Rattus norvegicus, UniProt P15823); assay: Antagonist affinity [non competitive (irreversible)] at alpha-1B-adrenoceptors on isolated spleen from rat; assay type: functional, tissue-based
T5 sequence (P15823 whole entry): T2 sequence (whole entry)
Summary of the method: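 Isolated rat spleen contracted by (-)-phenylephrine, measured isometrically. Cumulative curves run at 30 min intervals, the second taken as control. Antagonist incubated 30 min, washed 30 min, then a new curve. Loss of maximal response expressed as % of control; IC50 estimated from % inhibition vs log molar concentration plots, reported as pIC50 ± SE of n experiments.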

| pKb [1] | pKb [2] | pKb [3] | IC50 [4] | IC50 [5] | Structure (SMILES) |
| --- | --- | --- | --- | --- | --- |
| 7.66 | 7.44 | 8.86 |  |  | COc1cc2nc(N3CCN(C(=O)c4ccccc4)CC3)nc(N)c2cc1OC |
| 7.43 | 7.45 | 8.31 |  |  | COc1cc2nc(N3CCN(C(=O)c4ccc(C(F)(F)F)cc4)CC3)nc(N)c2cc1OC |
| 8.99 |  | 9.71 |  |  | COc1cc2nc(N3CCN(C(=O)c4ccco4)CC3)nc(N)c2cc1OC |
| 7.87 | 7.84 | 7.46 |  |  | COc1cccc(C(=O)N2CCN(c3nc(N)c4cc(OC)c(OC)cc4n3)CC2)c1 |
| 7.59 | 6.95 | 8.38 |  |  | COc1cc2nc(N3CCN(C(=O)c4ccc(C=O)cc4)CC3)nc(N)c2cc1OC |
| 7.96 | 7.67 | 8.91 |  |  | COc1cc2nc(N3CCN(C(=O)c4ccc(C)cc4)CC3)nc(N)c2cc1OC |
| 7.49 | 7.16 | 8.38 |  |  | COc1cc2nc(N3CCN(C(=O)c4cccc(C(F)(F)F)c4)CC3)nc(N)c2cc1OC |
| 7.79 | 6.92 | 8.07 |  |  | COc1cc2nc(N3CCN(C(=O)c4cccc(C=O)c4)CC3)nc(N)c2cc1OC |
| 8.17 | 7.22 | 8.47 |  |  | COc1cc2nc(N(C)CCCCCCN(C)C(=O)c3ccccc3CNCCCCCCNCCCCCCNCCCCCCNCc3ccccc3C(=O)N(C)CCCCCCN(C)c3nc(N)c4cc(OC)c(OC)cc4n3)nc(N)c2cc1OC |
| 8.48 | 7.41 | 9.3 |  |  | COc1cc2nc(N(C)CCCCCCN(C)C(=O)c3cccc(CNCCCCCCNCCCCCCNCCCCCCNCc4cccc(C(=O)N(C)CCCCCCN(C)c5nc(N)c6cc(OC)c(OC)cc6n5)c4)c3)nc(N)c2cc1OC |
|  |  |  | 5.01 µM | 5.13 µM | COc1cc2nc(N3CCN(C(=O)c4ccccc4CNCCCCCCNCCSSCCNCCCCCCNCc4ccccc4C(=O)N4CCN(c5nc(N)c6cc(OC)c(OC)cc6n5)CC4)CC3)nc(N)c2cc1OC |
| 8.49 | 8.12 | 9.12 |  |  | COc1cc2nc(N3CCN(C(=O)c4cccc(C)c4)CC3)nc(N)c2cc1OC |
| 8.53 | 7.56 | 7.9 |  |  | COc1cc2nc(N(C)CCCCCCN(C)C(=O)c3ccc(CNCCCCCCNCCCCCCNCCCCCCNCc4ccc(C(=O)N(C)CCCCCCN(C)c5nc(N)c6cc(OC)c(OC)cc6n5)cc4)cc3)nc(N)c2cc1OC |
| 7.34 | 6.77 | 7.76 |  |  | COc1cc2nc(N3CCN(C(=O)c4ccccc4OC)CC3)nc(N)c2cc1OC |
|  |  |  | 3.89 µM | 55 µM | COc1cc2nc(N3CCN(C(=O)c4cccc(CNCCCCCCNCCSSCCNCCCCCCNCc5cccc(C(=O)N6CCN(c7nc(N)c8cc(OC)c(OC)cc8n7)CC6)c5)c4)CC3)nc(N)c2cc1OC |
|  |  |  | 4.68 µM | 2.14 µM | COc1cc2nc(N(C)CCCCCCN(C)C(=O)c3ccc(CNCCCCCCNCCSSCCNCCCCCCNCc4ccc(C(=O)N(C)CCCCCCN(C)c5nc(N)c6cc(OC)c(OC)cc6n5)cc4)cc3)nc(N)c2cc1OC |
| 6.94 | 6.5 | 7.56 |  |  | COc1cc2nc(N3CCN(C(=O)c4ccccc4C=O)CC3)nc(N)c2cc1OC |
|  |  |  | 1.86 µM | 1.86 µM | COc1cc2nc(N(C)CCCCCCN(C)C(=O)c3ccccc3CNCCCCCCNCCSSCCNCCCCCCNCc3ccccc3C(=O)N(C)CCCCCCN(C)c3nc(N)c4cc(OC)c(OC)cc4n3)nc(N)c2cc1OC |
| 6.97 | 7.33 | 7.99 |  |  | COc1cc2nc(N3CCN(C(=O)c4ccccc4C)CC3)nc(N)c2cc1OC |
| 7.29 | 6.5 | 7.43 |  |  | COc1cc2nc(N3CCN(C(=O)c4cccc(CNCCCCCCNCCCCCCNCCCCCCNCc5cccc(C(=O)N6CCN(c7nc(N)c8cc(OC)c(OC)cc8n7)CC6)c5)c4)CC3)nc(N)c2cc1OC |
| 7.74 | 6.8 | 7.94 |  |  | COc1cc2nc(N3CCN(C(=O)c4ccccc4CNCCCCCCNCCCCCCNCCCCCCNCc4ccccc4C(=O)N4CCN(c5nc(N)c6cc(OC)c(OC)cc6n5)CC4)CC3)nc(N)c2cc1OC |
| 6.43 | 6.55 | 8.31 |  |  | COc1cc2nc(N3CCN(C(=O)c4ccccc4C(F)(F)F)CC3)nc(N)c2cc1OC |
| 8.46 | 7.74 | 8.98 |  |  | COc1ccc(C(=O)N2CCN(c3nc(N)c4cc(OC)c(OC)cc4n3)CC2)cc1 |
| 6.97 | 7.16 | 7.47 |  |  | COc1cc2nc(N3CCN(C(=O)c4ccc(CNCCCCCCNCCCCCCNCCCCCCNCc5ccc(C(=O)N6CCN(c7nc(N)c8cc(OC)c(OC)cc8n7)CC6)cc5)cc4)CC3)nc(N)c2cc1OC |
|  |  |  | 2 µM | 41.7 µM | COc1cc2nc(N3CCN(C(=O)c4ccc(CNCCCCCCNCCSSCCNCCCCCCNCc5ccc(C(=O)N6CCN(c7nc(N)c8cc(OC)c(OC)cc8n7)CC6)cc5)cc4)CC3)nc(N)c2cc1OC |
|  |  |  | 0.0457 µM | 1.74 µM | COc1cc2nc(N(C)CCCCCCN(C)C(=O)c3cccc(CNCCCCCCNCCSSCCNCCCCCCNCc4cccc(C(=O)N(C)CCCCCCN(C)c5nc(N)c6cc(OC)c(OC)cc6n5)c4)c3)nc(N)c2cc1OC |
